Screens from PubChem.
STAT3 activator = STAT3 signaling activation; U3A cells, IL-6 STAT3-luciferase reporter, luminescence; 100% = signal with IL-6 EC80 alone; activation (% of control), % at 5.6 µM; hit rate 0.91% among 190,000; AID 871;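 active means activation above the screen-wide mean of compound activation plus 3 SD, cut at about 130% in these data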
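Test system: human U3A cells carrying STAT3-luciferase construct; control set: IL-6-only wells as 100% reference; timing: compound pre-incubation 1 h before IL-6, then 6 h stimulation at 37 °C; also added: IL-6 stimulus at 33 ng/mL final; evaluation: % activation versus median of IL-6-stimulated wells; detection: reporter luminescence signal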
APP 5'UTR act = APP 5'UTR luciferase reporter activation; hit rate 1% among 190,000; SH-SY5Y APP 5'UTR luciferase reporter, luminescence; zero percent = DMSO vehicle wells; activation, % at 2 µM;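 active means activation above a set limit, based on mean plus 3 SD of controls, cut at about 140% in these data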
NF-kB expr up = raises NF-kB expression in human neuronal cells | NF-kB reporter expression; hits give high values | fold change at 12.5 µM | hit rate 1.6% among 190,000 | AID 1239; in the data active means fold change above about 3.3
STAT1 activator = increases IFN-gamma driven STAT1 reporter signal; activation (% of control), % at 5.5 µM; hit rate 2.6% among 200,000; NIH 3T3 STAT1-luciferase reporter, luminescence; 100% = IFN-gamma alone, no compound;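 active means activation above the screen-wide mean activation plus 3 SD, cut at about 130% in these data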
STAT1 blocker = inhibitors of IFN-gamma induced STAT1 signaling | NIH 3T3 STAT1-luciferase reporter, luminescence | inhibition, % at 5.5 µM | hit rate 0.35% among 200,000;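 active means inhibition above a set limit, the mean inhibition across all tested compounds plus 3 SD, cut at about 34% in these data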
STAT3 inh-1 = reduces IL-6 driven STAT3 reporter signal | U3A cells, IL-6 STAT3-luciferase reporter, luminescence; host cell line lacks STAT1 | inhibition, % at 5.5 µM | hit rate 0.89% among 190,000;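 active means inhibition above the mean inhibition across all screened compounds plus 3 SD, cut at about 44% in these data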
STAT3 inh-2 = confirmation of STAT3 signaling inhibitors; shares compounds with STAT3 inh-1; U3A cells, IL-6 STAT3 luciferase reporter, luminescence; cell line lacks STAT1; inhibition, % at 5.7 µM; hit rate 45% among 1,200; AID 1265;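 active means inhibition above the hit cutoff computed for the primary STAT3 screen, cut at about 44% in these data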
NFkB inh 2 = counter-screen for STAT3 inhibitors: NF-kappaB inhibition | hit rate 36% among 1,200 | inhibition, % at 5.7 µM | HEK293T NF-kB luciferase reporter, TNF-alpha induced | AID 1308 | shares compounds with STAT3 inh-1;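 active means inhibition above the mean of solvent-only control wells plus 3 SD, cutoff set per campaign, cut at about 13% in these data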
STAT1 inh 2 = STAT1 inhibition in STAT3 inhibitor counter-screen; inhibition, % at 5.7 µM; shares compounds with STAT3 inh-1; NIH 3T3 STAT1-luciferase reporter, IFN-gamma induced, luminescence; hit rate 27% among 1,200;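 active means inhibition above the mean plus 3 SD of solvent-only control wells, limit set per screening run, cut at about 16% in these data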
Hits are given with their value; . = inactive; / = no result shown. Shown are actives, neighbours in structure and some others; about 5.1% of the full set was active somewhere.

SMILES	STAT3 activator	APP 5'UTR act	NF-kB expr up	STAT1 activator	STAT1 blocker	STAT3 inh-1	STAT3 inh-2	NFkB inh 2	STAT1 inh 2
CCOC(=O)C(=O)Nc1ccccc1C(=O)NCc1ccccc1	.	.	.	.	.	.	/	/	/
c1ccc(-c2cc(CSc3nc4ccccc4[nH]3)on2)cc1	.	.	.	.	.	46	.	.	.
CCn1c(=O)cc(SCC(=O)N2CCN(c3ccccc3F)CC2)c2ccccc21	.	.	.	.	.	.	/	/	/
O=C(c1ccc(CNS(=O)(=O)c2ccccc2)cc1)N1CCN(Cc2ccccc2)CC1	.	.	.	.	.	44.4	.	.	.
O=C(CSc1nnc(NC(=O)c2ccc3c(c2)OCO3)s1)NCc1ccco1	.	.	.	.	.	53	.	.	.
COc1cccc(-c2cc(C(=O)Nc3cccc(O)c3)no2)c1	.	.	6.7	.	.	89	50	.	.
CCCCn1c(CN(C)Cc2ccccc2)nc2c1c(=O)n(C)c(=O)n2C	.	.	.	.	.	.	/	/	/
Cc1ccnc(SCC(=O)Nc2sc3c(c2C#N)CCCC3)n1	.	.	.	.	.	72	57	15	17
CCCCC(=O)Nc1cc2nn(-c3ccc(OC)cc3)nc2cc1C	.	.	.	.	.	.	/	/	/
COc1cc(OC)cc(C(=O)Nc2nnc(NC(=S)Nc3ccccc3)s2)c1	.	.	.	.	.	61	59	.	.
CCC/C=N/NC(=O)c1ccccc1O	.	.	.	.	.	.	/	/	/
C=CCn1c(C)cc(C(=O)CSc2nc3ccccc3[nH]2)c1C	.	.	.	.	.	99	61	15	.
O=C(NCC1CCCO1)c1cc([N+](=O)[O-])ccc1Cl (stereo not drawn)	.	.	.	.	.	.	/	/	/
CC(=O)Nc1ccc2oc(-c3cc(F)c(F)cc3Cl)nc2c1	.	.	6.1	147.6	.	46.1	.	.	.
FC(F)(F)c1cnc(-c2cnc(-c3ccccn3)nc2)c(Cl)c1	.	.	.	.	.	48	.	.	.
Cc1ccc(-c2nn(-c3ccccc3)cc2/C=N/NC(=O)c2ccc(Br)o2)cc1	.	.	.	.	.	46	.	.	.
COc1ccc(C(=O)Nn2c(SCC(=O)NC3CCCCC3)nc3ccccc3c2=O)cc1	.	.	.	.	.	51.3	.	.	.
CC(=O)Nc1ccc(S(=O)(=O)Nc2cccc(-c3nc4ccccc4o3)c2)cc1	.	.	.	.	.	.	/	/	/
CCCOc1ccc(C(=O)Nc2ccc(Cl)cn2)cc1	.	137	8.6	.	.	56	.	.	.
Cc1nc(-c2coc3cc(O)c(C)cc3c2=O)cs1	.	142	.	.	.	53	.	.	.
Cc1cc(C(=O)CSc2nc(N)cc(=O)[nH]2)c(C)n1-c1ccc(OC(F)F)cc1	.	.	.	.	.	64	74	19	25
c1ccc(-c2ccc(-c3ccccn3)nn2)nc1	.	.	.	.	.	51	.	.	.
CC1(C)CC2CC(C)(CN2S(=O)(=O)c2ccc(C(=O)Nc3ccc(Cl)c(S(=O)(=O)N4CCOCC4)c3)cc2)C1 (stereo not drawn)	.	.	.	.	.	45	50	22	.
N#Cc1nc(N2CCCCC2)nc(N2CCOCC2)n1	.	.	.	.	.	.	/	/	/
O=C(NCCCO)c1nc2ccccc2s1	.	.	.	.	.	.	/	/	/
Nc1ccc2oc(-c3cccc4ccccc34)nc2c1	.	.	.	.	.	.	/	/	/
O=C(CSCCO)Nc1ccc(C23CC4CC(CC(C4)C2)C3)cc1	.	.	.	.	.	44	.	22	.
COc1ccc(C(=O)/C=C/c2ccc(OC)c(Cn3nnc4ccccc43)c2)cc1	.	.	.	.	.	.	/	/	/
O=C(Nc1nc(-c2cc3ccccc3o2)cs1)c1ccc(S(=O)(=O)N2CCCC2)cc1	.	.	.	.	.	58	77	25	20
